A selection: hits, their analogues and other compounds. The true share with any hit is near 5.3%.
EphB4 ephrin blk: EphB4-ephrin-B2 interaction antagonists, primary screen, biochemical, TNYL-RAW peptide probe, fluorescence polarization; Ephrin type-B receptor 4 (Homo sapiens), P54760; EphB4 LBD / TNYL-RAW-Alexa532 peptide; inhibition, % at 7 µM; actives 0.15% (n = 97,000); AID 720, 2007;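 active = inhibition above the screen-wide mean inhibition plus 3 SD, cut at about 15% in these data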
Target sequence (P54760 whole entry, looked up, the tested form may be a part): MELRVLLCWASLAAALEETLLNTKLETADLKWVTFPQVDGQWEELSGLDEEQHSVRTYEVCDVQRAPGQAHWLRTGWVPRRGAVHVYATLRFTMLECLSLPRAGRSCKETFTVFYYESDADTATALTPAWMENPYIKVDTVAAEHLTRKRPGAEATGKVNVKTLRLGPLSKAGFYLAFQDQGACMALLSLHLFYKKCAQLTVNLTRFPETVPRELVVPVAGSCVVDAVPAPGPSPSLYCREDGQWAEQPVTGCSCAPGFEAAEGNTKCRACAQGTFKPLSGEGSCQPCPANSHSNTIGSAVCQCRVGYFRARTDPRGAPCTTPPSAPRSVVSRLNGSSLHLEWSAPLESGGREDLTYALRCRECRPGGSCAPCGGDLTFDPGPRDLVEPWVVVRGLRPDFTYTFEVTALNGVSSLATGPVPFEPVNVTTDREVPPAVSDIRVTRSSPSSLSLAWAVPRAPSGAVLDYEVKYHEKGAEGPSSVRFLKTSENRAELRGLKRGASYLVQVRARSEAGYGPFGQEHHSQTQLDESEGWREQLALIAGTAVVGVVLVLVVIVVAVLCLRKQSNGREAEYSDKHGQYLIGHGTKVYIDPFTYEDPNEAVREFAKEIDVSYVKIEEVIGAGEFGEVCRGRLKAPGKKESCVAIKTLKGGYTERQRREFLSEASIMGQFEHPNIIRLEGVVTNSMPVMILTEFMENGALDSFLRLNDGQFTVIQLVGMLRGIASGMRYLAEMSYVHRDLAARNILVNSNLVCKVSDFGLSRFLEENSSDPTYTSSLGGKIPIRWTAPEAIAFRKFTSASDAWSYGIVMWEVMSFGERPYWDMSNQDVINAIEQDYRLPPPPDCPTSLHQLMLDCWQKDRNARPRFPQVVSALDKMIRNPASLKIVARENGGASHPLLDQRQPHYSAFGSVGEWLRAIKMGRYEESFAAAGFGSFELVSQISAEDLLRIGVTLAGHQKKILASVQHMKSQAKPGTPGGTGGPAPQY
Plk1 PBD FP: Plk1 polo box domain binding inhibitors, primary screen, biochemical, fluorescence polarization. Serine/threonine-protein kinase PLK1 (Homo sapiens), P53350. Plk1 PBD phosphopeptide binding. inhibition, %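 (tested at about 20 µM)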. actives 0.13% (n = 97,000); in the data active = inhibition above about 34%, passing the limit was not always enough
PLK1 kinase inh: human PLK1 kinase inhibitors, primary screen, biochemical, TR-FRET; Serine/threonine-protein kinase PLK1 (Homo sapiens), P53350; recombinant PLK1 kinase, TR-FRET peptide phosphorylation; inhibition, % at 10 µM; actives 0.53% (n = 97,000); AID 619, 2007;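 active = inhibition of 50% or more in the single-concentration screen; inactive = inhibition below 50%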
FAK inh: FAK kinase inhibitors, primary screen, biochemical; Focal adhesion kinase 1 (Homo sapiens), Q05397; biochemical FAK kinase activity assay; inhibition, %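 (tested at 7 µM)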; actives 0.84% (n = 97,000); AID 727, 2007; in the data active = inhibition above about 19%
Rev-RRE block: HIV-1 Rev-RRE binding inhibitors, primary screen, biochemical, FRET, protein-RNA interaction; P05866; Rev peptide-RRE RNA binding; AID 704, 2007; actives 0.79% (n = 97,000); inhibition, % at 8 µM;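 active = inhibition above the screen-wide mean plus 3 SD, cut at about 35% in these data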
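Assay system: Rev peptide and RRE RNA, both fluorescently labelled; times: 5 min preincubation and 15 min binding, 25 °C; detection: FRET, ex 480 nm, em 540 and 671 nm; read-out basis: % inhibition from 671/540 nm acceptor-to-donor ratio, scaled between controls; benchmarks: DMSO low control, neomycin B high control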
Cav3 T inh: Cav3.2 calcium influx blockers – cell-based, Fluo-4 calcium fluorescence, FDSS, MLSMR library, primary screen; Voltage-dependent T-type calcium channel subunit alpha-1H (Homo sapiens), O95180; Cav3.2-expressing cells; hits give low values; B-score at 10 µM; actives 4% (n = 100,000);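 active = single-dose well whose peak fluorescence ratio is a statistical outlier from its plate by either plate-standardised score or position-corrected B-score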
A number is an active result; n = inactive; x = no result shown; [ ] = dose if it differs, or a comment.

SMILES	EphB4 ephrin blk	Plk1 PBD FP	PLK1 kinase inh	FAK inh	Rev-RRE block	Cav3 T inh
CCOC(=O)C(NC(=O)c1cccnc1)(Nc1cccc(C)n1)C(F)(F)F (centres undefined)	n	n	n	n	n	n
Cc1cc(-c2cc(C(=O)NCc3ccccc3)on2)nc(NC2CCCC2)n1	x	x	x	x	x	n
Cc1ccc(S(=O)(=O)C(C#N)c2nc3ccccc3nc2N2CCCC2)cc1 (centres undefined)	n	n	n	n	77	n
C=CC1CN(C(=O)OCC(Cl)(Cl)Cl)C2CC3c4ccc(OC)cc4NC3C3CC1C2CO3 (centres undefined)	x	x	x	x	x	n
O=C(Nc1ccc(/C=C/c2nc3ccccc3o2)cc1)c1cccc(C(F)(F)F)c1	n	n	n	n	n	n
CCCOc1ccc(-c2cnc(N)s2)cc1	n	n	n	n	n	n
CCC(C)(C)C(=O)Nc1ncc(S(=O)(=O)c2ccc([N+](=O)[O-])cc2)s1	n	n	n	n	n	-5.17
CCO[C@@H]1OC(C(=O)NCc2nc3ccccc3[nH]2)=C[C@H](c2ccc(C(F)(F)F)cc2)[C@H]1CCCO	x	x	x	x	x	n
C=CCOc1c(CNc2nccs2)cccc1OCC	n	n	n	n	n	n
CCCOC(=O)c1ccc(NS(=O)(=O)c2cccs2)cc1	n	n	n	n	n	-4.98
O=C(Nc1ccccc1)C1=C[C@@H](C2CC2)C[C@@H](OCCCCO)O1	x	x	x	x	x	n
CCCCCCN1C(=O)C(O)=C(C(C)=O)C1c1ccc(Cl)cc1 (centres undefined)	x	x	x	x	x	-7.8
Cc1cc(Nc2ccccc2)n(-c2ccccc2)n1	n	n	n	n	n	-8.4
CCOC(=O)C1CCN(S(=O)(=O)Cc2ccccc2)C1=O (centres undefined)	15.4	n	n	n	n	n
O=S(=O)(Nc1cc(Cl)ccc1N1CCCCC1)c1cccs1	n	n	n	n	n	-5.7
O=C1COc2ccc(C(=O)CSc3nnc(Cc4cccs4)n3-c3ccc(Cl)cc3)cc2N1	n	n	n	n	n	-3.9
N#CC(C(=O)OC1CCCCC1)c1nc2ccccc2nc1N1CCCCC1 (centres undefined)	n	n	n	n	n	n
CCOc1ccccc1NC(=O)c1ccccc1-c1nc(-c2ccccc2OC)no1	n	n	n	n	n	-4.72
COc1cccc(-c2nnc3sc(C4CCCCC4)nn23)c1	n	n	n	n	n	n
C#CCNC(=O)C1=C[C@@H](c2ccc3c(c2)OCO3)C[C@@H](OCCCCO)O1	x	x	x	x	x	n
O=C(O)C(=O)Cc1c[nH]c2ccccc12	x	x	x	x	x	n
Nc1[nH]n2c(=O)c3c(nc2c1N=Nc1ccccc1)CCCC3	n	n	n	n	n	-9.6
CC(=O)Nc1ccc(NC(=O)c2ccccc2CC[N+](=O)[O-])cc1	n	n	n	n	n	n
CCCCc1c(O)nc(SCC(=O)Nc2ccc3c(c2)CCC3)[nH]c1=O	x	x	x	x	x	-5.7
O=C(CSc1nccn1-c1ncc(C(F)(F)F)cc1Cl)c1ccc(Br)cc1	n	n	n	n	n	n
SMILES	EphB4 ephrin blk	Plk1 PBD FP	PLK1 kinase inh	FAK inh	Rev-RRE block	Cav3 T inh
Cc1cc(C)cc(OCC(=O)NNC(=O)CCC(=O)NCc2ccccc2)c1	n	n	n	n	n	n
Cc1ccc(C(C)C)c(OCC(=O)Nn2c(C)nc3ccccc3c2=O)c1	n	n	n	n	n	-4.97
O=C(O)c1ccc(COc2ccccc2Cl)cc1	n	n	n	n	n	n
O=C(/C=C/c1c(Cl)cccc1Cl)n1cccn1	n	n	n	n	n	n
COc1ccccc1NC(=O)N1CCN(c2cccc(C(F)(F)F)c2)CC1	n	n	n	n	n	n
COc1cc(/C=C/C(=O)Nc2cc(C(F)(F)F)ccc2Cl)cc(OC)c1OC	n	n	n	n	n	-5.2
CCCn1cc(SCC(=O)Nc2ccc3c(c2)OCO3)c2ccccc21	n	n	n	n	n	-4.6
COc1ccc(NS(=O)(=O)c2cc([N+](=O)[O-])ccc2N/N=C\c2c(C)[nH]c3ccccc23)cc1	n	n	n	n	44	n
COc1ccc(NC(=O)CSc2nnc(Cc3cccn3C)n2-c2ccc(F)cc2)cc1	n	n	n	n	n	n
CCN(CC)C(=O)CSc1nc2ccccc2c(=O)[nH]1	n	n	n	n	n	n
Oc1ccc(Cl)cc1/C=N/c1nccs1	n	n	n	n	n	-3.4
O=C(CSc1nnc(Cc2cccs2)n1-c1ccccc1)NCc1ccc2c(c1)OCO2	n	n	n	n	n	-4.7
Cc1c(-n2cc(C(=O)c3ccccc3O)cc(C#N)c2=O)c(=O)n(-c2ccccc2)n1C	n	n	n	n	57	x
COc1cccc(-c2nc(SC)nc3sc(C(=O)NC(C)(C)C)c(N)c23)c1	x	x	x	x	x	n
COc1ccc(C(c2nnnn2C2CCCC2)N2CCc3ccccc3C2)cc1OC (centres undefined)	n	n	n	n	n	-4
C=CCc1c(C)nc(C)nc1N/N=C/c1ccccc1O	n	n	n	n	41	n
O=C(NCc1ccc2[nH]c3c(c2c1)CCCC3)N1CCOCC1	n	n	n	n	39	n
CC(C)(C)OC(=O)N[C@@H](Cc1c[nH]c2ccccc12)c1nnc(SCC(N)=O)o1	n	n	n	n	n	n
O=C(c1cccc(F)c1)N1CCCC(C(=O)N2CCCC2)C1 (centres undefined)	n	n	n	n	n	n
COC(=O)CCN(C1CCCCC1)S(=O)(=O)c1ccc(S(=O)(=O)NC2CCCCC2)cc1	n	n	n	n	n	-5.9
Cc1cc(C(c2nnnn2Cc2ccccc2)N2CCOCC2)c(C)n1-c1ccc2c(c1)OCO2 (centres undefined)	n	n	n	n	n	-4.6
O=C(COc1cc(Cl)c(Cl)cc1Cl)Nn1cnnc1	n	n	n	n	n	x
O=C(O)c1ccc(CSc2nnc(COc3ccc(Cl)cc3Cl)o2)cc1	x	n	n	x	x	-9.2
CCOC(=O)C1=CN(c2cccc(F)c2)C=C(C(=O)OCC)C1c1cc(OC)c(O)c([N+](=O)[O-])c1	n	n	n	n	n	n
O=S(=O)(Nc1nc2ccccc2nc1N1CCN(c2ccccc2F)CC1)c1ccc(Cl)cc1	n	n	n	n	n	-5.7
